Test results as given in ChEMBL document CHEMBL1147877, “Synthesis of novel triheterocyclic thiazoles as anti-inflammatory and analgesic agents” (2007).

How the values were obtained:
[1] = tested on: Mus musculus; assay: Acute toxicity in Albino mouse at 100 mg/kg after 24 hrs; format: functional, organism-based; parameters: dose 100 mg/kg
Method in brief: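 Albino mice (20–25 g), fasted overnight, dosed across 1000–100 mg/kg body weight and watched for 24 h for signs of acute toxicity, e.g. raised or lowered motor activity, tremors, convulsion, sedation, lacrimation.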

[2] = tested on: Rattus norvegicus; assay: Antiinflammatory activity in rat assessed as inhibition of formalin-induced paw oedema at 100 mg/kg, ip after 2 hrs; format: functional; settings: route intraperitoneal
Method in brief: (§1)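 Albino rats of either sex, six per group, with plain 2% CMC as control. Formalin injected into the paw to induce oedema. Paw volume measured by plethysmograph (mercury displacement) immediately after injection (0 h), then at 0.5, 1, 2, 4, 8, 12 and 24 h. Results given as % inhibition of inflammation. P < 0.05 taken as significant.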

[3] = tested on: Rattus norvegicus; assay: Antiinflammatory activity in rat assessed as inhibition of formalin-induced paw oedema at 100 mg/kg, ip after 4 hrs; format: functional; settings: route intraperitoneal; method in brief: as §1
[4] = tested on: Rattus norvegicus; assay: Antiinflammatory activity in rat assessed as inhibition of formalin-induced paw oedema at 100 mg/kg, ip after 8 hrs; format: functional; settings: route intraperitoneal; method in brief: as §1
[5] = tested on: Rattus norvegicus; assay: Antiinflammatory activity in rat assessed as inhibition of formalin-induced paw oedema at 100 mg/kg, ip after 12 hrs; format: functional; settings: route intraperitoneal; method in brief: as §1
[6] = tested on: Rattus norvegicus; assay: Antiinflammatory activity in rat assessed as inhibition of formalin-induced paw oedema at 100 mg/kg, ip; format: functional; settings: route intraperitoneal; method in brief: as §1
[7] = tested on: Rattus norvegicus; assay: Antiinflammatory activity in rat assessed as inhibition of formalin-induced paw oedema at 100 mg/kg, ip after 1 hr; format: functional; settings: route intraperitoneal; method in brief: as §1
[8] = tested on: Rattus norvegicus; assay: Antiinflammatory activity in rat assessed as inhibition of formalin-induced paw oedema at 100 mg/kg, ip after 0.5 hrs; format: functional; settings: route intraperitoneal; method in brief: as §1
[9] = tested on: Rattus norvegicus; assay: Antiinflammatory activity in rat assessed as inhibition of formalin-induced paw oedema at 100 mg/kg, ip after 24 hrs; format: functional; settings: route intraperitoneal; method in brief: as §1
[10] = tested on: Mus musculus; assay: Analgesic activity in Albino mouse assessed as inhibition of acetic acid-induced writhing responses at 100 mg/kg, po; parameters: scale not given: the % may be the effect or the level left

Compound | Activity [1] | inhibition in vivo at 100 mg/kg [2] [%] | inhibition in vivo at 100 mg/kg [3] [%] | inhibition in vivo at 100 mg/kg [4] [%] | inhibition in vivo at 100 mg/kg [5] [%] | inhibition in vivo at 100 mg/kg [6] [%] | inhibition in vivo at 100 mg/kg [7] [%] | inhibition in vivo at 100 mg/kg [8] [%] | inhibition in vivo at 100 mg/kg [9] [%] | Activity [10] [%]
O=c1cc(CNc2nc(-c3cc4ccccc4oc3=O)cs2)c2ccc(Cl)cc2[nH]1 | Not toxic |  |  |  |  |  |  |  |  | 
Cc1cccc2c(CNc3nc(-c4cc5cc(Br)cc(Br)c5oc4=O)cs3)cc(=O)[nH]c12 | Not toxic | 16.3 | 22.7 | 33.7 | 16.7 | 2.65 | 11.3 | 3.65 | 9.78 | 62.73
CC(=O)Oc1ccccc1C(=O)O [ASPIRIN] |  | 29.9 | 49.9 | 39.7 | 22.2 | 5.97 | 17.1 | 9.76 | 17.4 | 81.56
O=c1cc(CNc2nc(-c3cc4ccccc4oc3=O)cs2)c2cc(Cl)ccc2[nH]1 | Not toxic |  |  |  |  |  |  |  |  | 
O=c1cc(CNc2nc(-c3cc4cc(Br)ccc4oc3=O)cs2)c2cc(Cl)ccc2[nH]1 | Not toxic | 5.26 | 19.8 | 28.6 | 15.6 | 3.03 | 4.42 | 4.11 | 9.08 | 88.89
Cc1cccc2c(CNc3nc(-c4cc5cc(Br)ccc5oc4=O)cs3)cc(=O)[nH]c12 | Not toxic | 9.19 | 14.5 | 18.5 | 24.1 | 1.6 | 8.76 | 3.12 | 16.9 | 35.05
O=c1cc(CNc2nc(-c3cc4cc(Br)cc(Br)c4oc3=O)cs2)c2cc(Cl)ccc2[nH]1 | Not toxic | 17.8 | 29.8 | 21.9 | 14.4 | 2.85 | 13.8 | 6.75 | 9.35 | 48.7
Cc1cccc2c(CNc3nc(-c4cc5ccccc5oc4=O)cs3)cc(=O)[nH]c12 | Not toxic |  |  |  |  |  |  |  |  | 
O=c1cc(CNc2nc(-c3cc4cc(Br)cc(Br)c4oc3=O)cs2)c2ccc(Cl)cc2[nH]1 | Not toxic | 13 | 34.5 | 41.5 | 18.7 | 2.89 | 12.6 | 3.27 | 10.6 | 78.22
O=c1cc(CNc2nc(-c3cc4cc(Br)ccc4oc3=O)cs2)c2ccc(Cl)cc2[nH]1 | Not toxic | 9.09 | 13.3 | 24.5 | 23.2 | 2.4 | 5.8 | 5.26 | 18.4 | 64.94
